The source of these data is ChEMBL document CHEMBL1132627, “Synthesis and biological evaluation of boron-containing polyamines as potential agents for neutron capture therapy of brain tumors” (J Med Chem, 1999).

Data set [1] is filed under the species Rattus norvegicus. Briefly: In vitro cellular uptake by F98 glioma cells after 48 hr incubation in the presence of 5.4 micro g of B/mL media concentration. The format is functional. An outline of the steps:
(§1)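 5×10^6 F98 cells per flask in DMEM with 10% FBS for 24 h. Medium then replaced with compound at the molar concentration matching the stated boron level, and cells held at 37 °C, 5% CO2. Cells washed three times with PBS, detached with trypsin-EDTA and digested in H2SO4/H2O2. Boron in media and cells by DCP-AES; 10^9 cells ≈ 1 g.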

Data set [2] is filed under the species Rattus norvegicus. Briefly: In vitro cellular uptake by F98 glioma cells after 24 h incubation in the presence of 5.4 ug of B/mL media concentration. It is filed as functional. An outline of the steps:
as §1

Data set [3] is filed under the species Rattus norvegicus. In words: In vitro cellular uptake by F98 glioma cells after 48 hr incubation in the presence of 0.5 micro g of B/mL media concentration. It is filed as functional. In a few lines: as §1
Another data set concerns Nucleic Acid. In words: Concentration required to decrease the fluorescence of the ethidium bromide-calf thymus DNA complex by 50%. The format is nucleic-acid assay, Bos taurus. In a few lines: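 Calf thymus DNA (10 μg) in 2 mM HEPES, 10 μM EDTA, 9.4 mM NaCl, pH 7.0, with 1.6 μM ethidium bromide. Polyamine added stepwise in aliquots. Fluorescence read at excitation 546 nm and emission 598 nm. IC50 is the concentration that lowers complex fluorescence by 50%.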

Data set [4] can be described thus: In Vitro Toxicity measured as the conc. required for 50% reduction in SRBabsorbance by F98 glioma cells. It is filed as functional, Rattus norvegicus. In a few lines:
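F98 rat glioma cells, 10,000/well in DMEM with 10% FBS, grown overnight at 37 °C, 5% CO2. Then exposed 24 h to varying compound concentrations. Fixed with cold TCA (1 h, 4 °C), stained 20 min with 0.4% SRB in 1% acetic acid, dye solubilized in 10 mM Tris base, A492 read. Six replicates per concentration, expressed as % untreated control; IC50 = 50% reduction.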

Data set [5] is filed under the species Rattus norvegicus. Briefly: In vitro cellular uptake by F98 glioma cells after 24 h incubation in the presence of 5.3 ug of B/mL media concentration. The format is functional. In a few lines:
as §1

Data set [6] is filed under the species Rattus norvegicus. In words: In vitro cellular uptake by F98 glioma cells after 48 hr incubation in the presence of 5.3 micro g of B/mL media concentration. The format is functional. In a few lines:
as §1

Data set [7] is filed under the species Rattus norvegicus. Briefly: In vitro cellular uptake by F98 glioma cells after 24 h incubation in the presence of 0.5 ug of B/mL media concentration. The format is functional.
The subject of data set [8] is Mus musculus. In words: In vivo biodistribution in mice kidney bearing intracerebral GL261 gliomas at the dose of 10 microg of boron/g/day. The format is ADME, organism-based. In a few lines:
(§2)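 C57Bl/6 mice implanted stereotactically in brain (2.5–3.0 mm deep) with 10^5 GL261 cells in serum-free DMEM with 1.5% agarose. Polyamine-deficient diet and 2% DFMO water for 3 days, then Alzet pump infusion at 10 μg boron/g per day for 3 days with diet and DFMO continued. Five mice; tissue boron by DCP-AES, mean ± SD.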

Data set [9] relates to Mus musculus. In words: In vivo biodistribution in mice liver bearing intracerebral GL261 gliomas at the dose of 10 microg of boron/g/day. It is filed as ADME, organism-based. In a few lines:
as §2

Data set [10] is described as follows: In vitro cellular uptake by F98 glioma cells after 48 hr incubation in the presence of 5.1 micro g of B/mL media concentration. The format is functional, Rattus norvegicus. In a few lines:
as §1

Data set [11] deals with Mus musculus. Briefly: In vivo biodistribution in mice muscle bearing subcutaneous B16 melanomas at the dose of 10 ug/g. The format is ADME, organism-based, Muscle tissue.
Data set [12] can be described thus: In vitro concentration required for 50% reduction in the uptake of [3H]-TdR by F98 glioma cells. The format is functional, Rattus norvegicus.
Data set [13] deals with Mus musculus. Briefly: In vivo biodistribution in mice blood bearing subcutaneous B16 melanomas at the dose of 10 ug/g. The format is ADME, organism-based.
Data set [14] has as its system Mus musculus. In words: In vivo biodistribution in mice liver bearing subcutaneous B16 melanomas at the dose of 10 ug/g. It is filed as ADME, organism-based.
Data set [15] concerns Mus musculus. Briefly: In vivo biodistribution in mice kidney bearing subcutaneous B16 melanomas at the dose of 10 ug/g. It is filed as ADME, organism-based.

Where “and” joins values, the source holds several entries; their conditions need not be identical. Equal entries are not always repeated.

In the case of “N*1*-{4-[2-(2-Amino-ethyl)-cyclopropyl]-butyl}-N*1*-(3-amino-propyl)-butane-1,4-diamine; trihydrochloride”, the Ccellular (ug of B (g of cells)-1) in the data set filed under Rattus norvegicus [1] turned out to be 116; in the data set filed under Rattus norvegicus [2], 51; in the data set listed under Rattus norvegicus [3] it was 19.
Turning to `NCCCCNCCCN` [SPERMIDINE], the IC50 in the data set with Nucleic Acid is 105 µM; in data set [4] it was above 100 µM.
As to “N-{4-[2-(2-Amino-ethyl)-cyclopropyl]-butyl}-N,N'-bis-(3-amino-propyl)-butane-1,4-diamine hydrochloride”, the Ccellular (ug of B (g of cells)-1) was 82 in the data set filed under Rattus norvegicus [5], 229 in the data set filed under Rattus norvegicus [6] and 15 in the data set filed under Rattus norvegicus [3].
As for `NCCCNCCCCNCCCN` [SPERMINE], the IC50 with Nucleic Acid was 3 µM; in [4] it was above 100 µM.
“N1-(3-Amino-propyl)-N1-(4-cyclopropyl-butyl)-butane-1,4-diamine(B10H10) [listing 1 of 2 here]”: the Ccellular (ug of B (g of cells)-1) in the data set filed under Rattus norvegicus [7] came out at 65; in the data set filed under Rattus norvegicus [3] it was 43.
In the case of “3-[2-(4-{(3-Amino-propyl)-[4-(3-amino-propylamino)-butyl]-amino}-butyl)-cyclopropyl]-propane-1,2-diol hydrochloride”, the Ccellular (ug of B (g of cells)-1) in the data set listed under Rattus norvegicus [5] amounted to 60; in the data set listed under Rattus norvegicus [6], 83; in the data set filed under Rattus norvegicus [3] it was 20.
As to `Cl.Cl.Cl.NCCCCN(CCCN)Cc1ccc(B(O)O)cc1`, the Biodistribution with Mus musculus [8] is 44 ug of B g-1; in the data set on Mus musculus [9] it was 22.9 ug of B g-1. The IC50 in the data set with Nucleic Acid is 115 µM; in [4], above 5000 µM. For the same molecule, the Ccellular in data set [10] is listed as 114 ug of B (g of cells)-1.
For the molecule “3-(2-{4-[(4-Amino-butyl)-(3-amino-propyl)-amino]-butyl}-cyclopropyl)-propane-1,2-diol; trihydrochloride”, the Ccellular (ug of B (g of cells)-1) was found to be 104 in the data set filed under Rattus norvegicus [1], 51 in the data set filed under Rattus norvegicus [2] and 9 in the data set filed under Rattus norvegicus [3].
With “N,N'-Bis-(3-amino-propyl)-N-(4-cyclopropyl-butyl)-butane-1,4-diamine hydrochloride”, in the data set listed under Rattus norvegicus [3], the Ccellular (ug of B (g of cells)-1) is 64.
With “N1-(3-Amino-propyl)-N1-(4-cyclopropyl-butyl)-butane-1,4-diamine(B10H10) [listing 2 of 2 here]”, the IC50 with Nucleic Acid was 147 µM; in data set [12], 22 µM. Also, the Biodistribution in the data set on Mus musculus [11] was 9.8 ug of B g-1; in the data set on Mus musculus [13] it was 9.3 ug of B g-1 and 12.5 ug of B g-1; in the data set on Mus musculus [14], 74.8 ug of B g-1; in the data set on Mus musculus [15], 201.3 ug of B g-1.

As usually defined, the IC50 is the midpoint of a concentration-inhibition curve. Read a high IC50 as weaker potency in that assay.
